Screens as filed in PubChem BioAssay.
This is one part of a sample in which hits are shown more often than they occur.
HUVEC prolif 384: inhibitors of HUVEC proliferation, primary screen, cell-based, 384-well; 86,000 tested, 1.1% active; CellTiter-Glo luminescence, 72 h; stronger effect = lower value; AID 648, 2007; viability, % at 10 µM (by protocol);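 active = viability at or below 30%; inactive = viability above 30%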;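 note: 100% = median luminescence of DMSO-only cell control wells on each plate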
Lung fibro prol: antiproliferative effect on LL 47 fibroblasts – human, LL 47 cells, CellTiter-Glo luminescence, primary screen; LL 47 human lung fibroblast viability, ATP luminescence; stronger effect = lower value; viability, % at 10 µM; 85,000 tested, 1.1% active;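 active = viability at or below 50% in the single dose screen; inactive = viability above 50%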;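 note: compound exposure lasted 72 h before the ATP readout; 100% = median luminescence of untreated cell-only wells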
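Material: human lung fibroblast line LL 47, low passage; Evaluation: viability percentage against median untreated-cell control; Buffer or medium: 15% FBS in IMEM; Incubation: 72 h compound exposure at 37 °C after overnight plating; Dosing: 0.1% DMSO in all compound wells; Measured by: CellTiter-Glo luminescence.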
HCT116 bCat-KO: primary screen for growth suppressors in beta-catenin knockout HCT116 cells (colon tumor, human); HCT116 beta-catenin knockout viability, CellTiter-Glo, 60 h; stronger effect = lower value; viability, % at 10 µM; 140,000 tested, 1.5% active;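 active = viability at or under a set limit, the compound median less 4 SD, cut at about 6% in these data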;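 note: 0% = Hyamine 1622 control at 20 µM and 100% = untreated cell control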
Candida biofilm: clotrimazole potentiators killing Candida biofilms, primary screen, with clotrimazole, Alamar Blue; C. albicans biofilm + clotrimazole; inhibition, % at 6 µM; AID 834, 2007; 85,000 tested, 0.14% active;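 active = inhibition above 20%; inactive = inhibition below 20%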;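 note: preformed 24 hr biofilms exposed to compound for 48 hr; 0% = biofilm without compound and 100% = blank killed by clotrimazole plus chlorhexidine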
H69AR growth 86K: proliferation blockers of H69AR lung cancer cells, primary screen, cell-based, human, 86K library. viability, % at 10 µM. 85,000 tested, 6% active. H69AR lung tumor viability, ATP luminescence, 72 h; stronger effect = lower value. AID 598, 2007;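 active = viability at or below 40%; inactive = viability above 40%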;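 note: multidrug resistant small cell line overexpressing MRP-1 efflux transporter; 100% = mean luminescence of untreated control wells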
PTEN del growth: growth suppression of PTEN-null HCT116, primary screen, cell-based, CellTiter-Glo; HCT116 PTEN-null viability, 60 h; stronger effect = lower value; 140,000 tested, 1.2% active; AID 827, 2007; viability, % at 10 µM;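 active = viability at or below a set limit, 4 SD under the median of all tested compounds, cut at about 3.7% in these data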;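 note: PTEN knockout HCT116 line with beta catenin targeted HCT116 as companion control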
* = called active by the depositor; x = not tested or not shown; ! = not confirmed by another sample.

SMILES | HUVEC prolif 384 | Lung fibro prol | HCT116 bCat-KO | Candida biofilm | H69AR growth 86K | PTEN del growth
CNCCCC12CCC(c3ccccc31)c1ccccc12 | 67.2 | 74.0 | 46.8 | 5.5 | 8.6*! | 31.6
COc1ccc(CNC(=O)C(c2ccc(C)o2)N(C(=O)c2csnn2)c2ccc(C(C)C)cc2)cc1 (stereo not given) | 107.0 | 99.5 | 24.6 | 2.6 | 38.3* | 18.7
Cc1ccc2nc(NCCCO)nc(-c3ccccc3)c2c1 | 63.9 | 73.2 | 23.4 | 3.3 | 8.9* | 25.9
COc1ccc(N=Cc2sc3ccccc3c2Cl)cc1 | x | x | 76.7 | x | x | 94.4
CCn1cc(C(=O)O)c(=O)c2cc(F)c(N/N=C/c3ccccc3[N+](=O)[O-])cc21 | x | x | 4.1* | x | x | 4.6
O=C(Cc1ccccc1)N/N=C/c1ccc(OCC(=O)Nc2ccccc2)cc1 | x | x | 94.7 | x | x | 101.1
CCOC(=O)c1cnc2c(N=Nc3cccc(Cl)c3)c(N)nn2c1N | x | x | 3.4* | x | x | 2.5*
CCOC(=O)c1sc2nc(N3CCCC3)c3c(c2c1N)CC(C)(C)OC3 | x | x | 92.4 | x | x | 85.1
CC(=O)O[C@@H]1C[C@H]2C(C)(C)C(=O)C=C[C@]2(C)[C@H]2CC[C@@]3(C)[C@H](c4ccoc4)OC(=O)[C@H]4O[C@]43[C@@]21C | x | x | 3.9* | x | x | 4.2
Cn1cnnc1SCc1ccc(C(=O)N=Nc2c(O)n(Cc3ccc(Cl)cc3)c3ccccc23)cc1 | x | x | 3.8* | x | x | 4.4
Cn1nnnc1SCc1ccc([N+](=O)[O-])cc1 | x | x | 98.0 | x | x | 101.7
CSc1nc2ccc(NC(=O)CSc3nnc(N)s3)cc2s1 | x | x | 102.8 | x | x | 99.8
Cc1ccc(-n2sc3ccccc3c2=O)cc1 | x | x | 1.4* | x | x | 1.1*
Cc1cccn2c(=O)c3cc(C(=O)NCCN4CCOCC4)c(=N)n(CCc4ccccc4)c3nc12 | 68.7 | 68.6 | 27.2 | 4.5 | 88.3 | 24.8
COc1ccccc1N(CCC#N)C(=O)CSc1nc(-c2ccccc2)cn1N | 107.2 | 93.4 | 92.4 | 1.1 | 90.3 | 98.5
S=c1[nH]nc(-c2cccc(Cl)c2)n1CCN1CCCCC1 | x | x | 99.5 | x | x | 96.1
CCOC(=S)N/C(=N\S(=O)(=O)c1ccc(C)cc1)c1ccccc1 | x | x | 76.7 | x | x | 92.9
Cc1cccc(-n2ncc3c(NCc4ccccc4)ncnc32)c1 | 57.3 | 56.8 | 28.2 | 2.3 | 24.8* | 27.1
CC1(C)CC(=O)C2=C(C1)OC1=C(C(=O)CC(C)(C)C1)C2c1ccc(O)cc1O | 25.3* | 16.7* | 2.1* | 2.0 | 2.2* | 1.8*
CCOc1ccc(C(=O)NC(=S)Nc2ccc(NC(=O)c3ccco3)c(C)c2)cc1[N+](=O)[O-] | x | x | 92.3 | x | x | 79.5
C=C(C)COc1ccc(-c2nc(N)nc(C)c2Oc2ccccc2OC)c(O)c1 | 93.6 | 88.8 | 86.5 | 6.2 | 76.7 | 86.8
COc1ccccc1NC(=O)c1cc2ccccc2o/c1=N\O | 67.0 | 97.1 | 4.5* | 7.8 | 52.6 | 2.7*
CC(C)c1ccc(-c2nc(N3CCCCCC3)nc3n[nH]c(N)c23)cc1 | 72.6 | 81.2 | 101.7 | -1.1 | 40.8 | 91.4
Cc1cccc(OCc2nc(-c3ccccn3)n[nH]2)c1 | 78.2 | 99.7 | 25.1 | 8.1 | 33.7* | 36.3
COC(=O)C1=C(C(=O)OC)SC(=C2C(=S)C(C)(C)N(C(=O)CC(C)C)c3ccccc32)S1 | 76.4 | 92.2 | 104.2 | 6.0 | 17.3* | x
SMILES | HUVEC prolif 384 | Lung fibro prol | HCT116 bCat-KO | Candida biofilm | H69AR growth 86K | PTEN del growth
O=C(N/N=C/c1ccc(-c2cccc(C(F)(F)F)c2)o1)c1ccccc1Br | x | x | 97.5 | x | x | 82.1
Cc1cc(Br)ccc1SCC(=O)OCC(=O)Nc1ncc(C(F)(F)F)cc1Cl | x | x | 94.0 | x | x | 97.4
COc1ccc(C(=O)Nc2nnc(-c3ccco3)s2)cc1 | 55.0 | 96.5 | 1.6* | -1.4 | 8.2* | 1.8*
CCc1ccc(NC(=O)CSC2=C(C#N)C(c3ccco3)C3=C(CCCC3=O)N2)cc1 (stereo not given) | 86.3 | 94.0 | 78.2 | 7.3 | 88.5 | 79.5
O=C1C=C(Nc2cccc(O)c2)CC(c2ccco2)C1 (stereo not given) | 97.6 | 98.7 | 97.9 | 0.6 | 94.8 | 102.6
N#Cc1c(C(F)(F)F)cc(-c2ccccc2)nc1SCc1nc(N)nc(N2CCOCC2)n1 | 63.2 | 74.5 | 60.5 | -6.5 | 20.7* | 48.4
CC(=O)c1c(C)[nH]c(C(=O)Nc2nc(-c3ccc(Cl)cc3)cs2)c1C | x | x | 70.7 | x | x | 66.8
N#Cc1ccc(N=c2ssnc2Cl)cc1 | 58.2 | 81.9 | 97.2 | 4.3 | 2.6* | 94.1
CCOc1ccc2nc(COC(=O)c3ccco3)c(C(C)=O)[n+]([O-])c2c1 | 85.1 | 106.3 | 98.4 | 5.2 | 77.2 | 91.4
Cc1cc2cc(CN(Cc3ccco3)C(=O)C3CCCCC3)c(=O)[nH]c2cc1C | 88.0 | 78.4 | 85.8 | 6.9 | 15.8* | 81.9
COc1cc(/C=C/C(=O)c2c(O)cc(C)oc2=O)cc(OC)c1O | 78.8 | 69.7 | 83.2 | 6.0 | 24.9* | 73.0
Cc1sc2nc(COC(=O)CNC(=O)c3ccc(C(C)(C)C)cc3)[nH]c(=O)c2c1C | x | x | 98.7 | x | x | 96.6
CCOC(=O)c1ccc2[nH]c3c(c2c1)CCCCC3=O | 75.7 | 107.2 | 98.6 | 2.8 | 93.2 | 98.4
COC(=O)c1ccc(CSc2nc(N3CCOCC3)c3c(c2C#N)CC(C)(C)OC3)o1 | 92.8 | 104.0 | 84.0 | 2.1 | 31.8* | 80.0
CC(/C=N/Nc1nc(C)cc(C)n1)=C\c1ccc(C(C)C)cc1 | x | x | 73.0 | x | x | 80.1
O=C(CCC(=O)N1CCOCC1)Nc1nnc(C2CCCCC2)s1 | 102.7 | 92.2 | 85.9 | 4.7 | 102.4 | 91.5
Clc1ccc(C2CC(c3ccccc3)Nc3ncnn32)cc1 (stereo not given) | 86.1 | 82.8 | 79.5 | 11.0 | 28.3* | 76.5
CCOC(=O)c1nnc(-c2ccc(C)cc2)nc1Sc1ccccc1Cl | 68.8 | 83.6 | 37.8 | 4.9 | 24.9* | 27.3
O=C(NC1CCCC1)C(c1ccc(F)cc1)N(Cc1ccc(F)cc1)C(=O)CCl (stereo not given) | x | x | 82.6 | x | x | 81.1
CC(C)N(c1ccccc1)c1ccc(NC(=O)COC(=O)CCN2C(=O)c3cccc([N+](=O)[O-])c3C2=O)cc1 | x | x | 77.2 | x | x | 79.5
O=C(CCCSc1nnnn1-c1ccccc1)c1ccc(F)cc1 | x | x | 110.5 | x | x | 93.4
